Measurements taken from ChEMBL document CHEMBL3393041, “Denhaminols A-H, dihydro-β-agarofurans from the endemic Australian rainforest plant Denhamia celastroides” (J Nat Prod, 2015).
Blank lines part the entries; values can stand above or below the molecule they belong to. The source made the active and inactive calls. No cut-off for these calls is given here.

Tests used:
Format in all cases: functional, cell-based
LNCaP [1] = test: Reduction in sterol content in human LNCAP cells at 10 uM after 72 hrs by nile red staining based fluorescence microscopy
Summary of the method: (§1)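 LNCaP cells were seeded at 3000/well on poly-L-ornithine-coated plates in phenol-red-free RPMI-1640 with 5% FBS for 48 h, then treated for 72 h. Cells were fixed in 4% paraformaldehyde for 20 min on ice and stained 20 min at RT in PBS with 1.0 μg/mL DAPI and 0.25 μg/mL Nile Red. Mean fluorescence was measured for neutral lipids (Cy3) and phospholipids (Cy5) in ~300 cells at 10×. Analysis used one-way ANOVA with Dunnett's test. DMSO was the negative control and TOFA the positive control. Duplicate points; three independent experiments.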

LNCaP [2] = test: Reduction in phosphatidylcholine content in human LNCAP cells at 10 uM after 72 hrs by nile red staining based fluorescence microscopy; summary of the method: as §1
LNCaP [3] = test: Reduction in phosphatidylethanolamine content in human LNCAP cells at 10 uM after 72 hrs by nile red staining based fluorescence microscopy; summary of the method: as §1
LNCaP [4] = test: Reduction in fatty acid content in human LNCAP cells at 10 uM after 72 hrs by nile red staining based fluorescence microscopy; summary of the method: as §1
LNCaP [5] = test: Reduction in triglyceride content in human LNCAP cells at 10 uM after 72 hrs by nile red staining based fluorescence microscopy; summary of the method: as §1
LNCaP [6] = test: Reduction in phosphatidylserine content in human LNCAP cells at 10 uM after 72 hrs by nile red staining based fluorescence microscopy; summary of the method: as §1
LNCaP [7] = test: Growth inhibition of human LNCAP cells after 72 hrs by Alamar Blue assay
Summary of the method: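 LNCaP cells in phenol-red-free RPMI-1640 with 5% FBS were seeded 4000/well for 24 h, then treated with compounds diluted from DMSO into medium (DMSO ≤0.4%). Metabolic activity was read by AlamarBlue endpoint after 72 h. IC50 was calculated at 72 h. DMSO served as negative control and doxorubicin as positive control. Triplicate points; three independent experiments.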

LNCaP [8] = test: Antiproliferative activity against human LNCAP cells assessed as enlargement, granulation and cell burst at 10 to 100 uM by live-cell imaging method; settings: TDE = time-dependent effect
Summary of the method: (§2)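 LNCaP cells (ATCC) grown in phenol-red-free RPMI-1640 with 5% FBS at 37 °C, 5% CO2, kept in log phase. Cells seeded 4000/well for 24 h, then treated with compounds in DMSO diluted in medium (DMSO ≤0.4%). Plates imaged every 2 h for 96 h by IncuCyte live-cell imaging; growth read as confluence; morphology recorded from the images. DMSO as vehicle control.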

LNCaP [9] = test: Antiproliferative activity against human LNCAP cells assessed as enlargement, granulation and cell burst measured every 2 hrs for 96 hrs by live-cell imaging method; summary of the method: as §2
LNCaP [10] = test: Reduction in phosphatidylserine content in human LNCAP cells at 25 uM after 72 hrs by nile red staining based fluorescence microscopy; summary of the method: as §1
LNCaP [11] = test: Reduction in phosphatidylethanolamine content in human LNCAP cells at 25 uM after 72 hrs by nile red staining based fluorescence microscopy; summary of the method: as §1
LNCaP [12] = test: Reduction in phosphatidylcholine content in human LNCAP cells at 25 uM after 72 hrs by nile red staining based fluorescence microscopy; summary of the method: as §1
LNCaP [13] = test: Antiproliferative activity against human LNCAP cells assessed as change in cell morphology at 10 to 100 uM measured up to 96 hrs by live-cell imaging method; summary of the method: as §2
LNCaP [14] = test: Reduction in fatty acid content in human LNCAP cells at 60 uM after 72 hrs by nile red staining based fluorescence microscopy; summary of the method: as §1
LNCaP [15] = test: Reduction in phosphatidylserine content in human LNCAP cells at 60 uM after 72 hrs by nile red staining based fluorescence microscopy; summary of the method: as §1
LNCaP [16] = test: Reduction in sterol content in human LNCAP cells at 60 uM after 72 hrs by nile red staining based fluorescence microscopy; summary of the method: as §1
LNCaP [17] = test: Reduction in triglyceride content in human LNCAP cells at 60 uM after 72 hrs by nile red staining based fluorescence microscopy; summary of the method: as §1
LNCaP [18] = test: Reduction in phosphatidylcholine content in human LNCAP cells at 60 uM after 72 hrs by nile red staining based fluorescence microscopy; summary of the method: as §1
LNCaP [19] = test: Reduction in phosphatidylethanolamine content in human LNCAP cells at 60 uM after 72 hrs by nile red staining based fluorescence microscopy; summary of the method: as §1

Structure (SMILES): CCCCCCCCCCCCCCOc1ccc(C(=O)O)o1
Activity (LNCaP [1]): Active | Activity (LNCaP [2]): Active | Activity (LNCaP [3]): Active | Activity (LNCaP [4]): Active | Activity (LNCaP [5]): Active | Activity (LNCaP [6]): Active

IC50 (LNCaP [7]): > 10 µM
Structure (SMILES): C/C=C(\C)C(=O)OCC1(C)O[C@]23[C@H](OC(C)=O)[C@H]1[C@H](O)[C@H](OC(=O)/C=C/c1ccccc1)[C@]2(C)[C@@H](OC(=O)COC(C)=O)CC[C@]3(C)O (stereo partly specified)
Activity (LNCaP [8]): tde | Activity (LNCaP [9]): Dose-dependent effect | Activity (LNCaP [10]): Active | Activity (LNCaP [11]): Active | Activity (LNCaP [12]): Active | Activity (LNCaP [13]): Active

IC50 (LNCaP [7]): > 10 µM
Structure (SMILES): CC(=O)OC[C@@]12[C@@H](OC(C)=O)CC[C@](C)(O)[C@]13OC(C)(COC(=O)c1ccccc1)[C@H](C[C@@H]2OC(=O)/C=C/c1ccccc1)[C@H]3OC(C)=O (stereo partly specified)

IC50 (LNCaP [7]): > 10 µM
Structure (SMILES): CC(=O)OC[C@@]12[C@@H](OC(C)=O)CC[C@](C)(O)[C@]13OC(C)(C)[C@H]([C@H](O)[C@@H]2OC(=O)/C=C/c1ccccc1)[C@H]3OC(C)=O

IC50 (LNCaP [7]): > 10 µM
Structure (SMILES): CC(=O)OC[C@@]12[C@@H](OC(C)=O)CC[C@](C)(O)[C@]13OC(C)(C)[C@H](C[C@@H]2OC(=O)/C=C/c1ccccc1)[C@H]3OC(C)=O
Activity (LNCaP [14]): Active | Activity (LNCaP [15]): Active | Activity (LNCaP [16]): Active | Activity (LNCaP [17]): Active | Activity (LNCaP [18]): Active | Activity (LNCaP [19]): Active

IC50 (LNCaP [7]): > 10 µM
Structure (SMILES): CC(=O)OCC(=O)O[C@H]1CC[C@](C)(O)[C@]23OC(C)(COC(=O)c4ccccc4)[C@H]([C@H](O)[C@H](OC(=O)/C=C/c4ccccc4)[C@]12C)[C@H]3OC(C)=O (stereo partly specified)

IC50 (LNCaP [7]): > 10 µM
Structure (SMILES): CC(=O)OC[C@@]12[C@@H](OC(C)=O)CC[C@](C)(O)[C@]13OC(C)(C)[C@H](C[C@@H]2OC(=O)/C=C/c1ccccc1)[C@H]3O

IC50 (LNCaP [7]): > 10 µM
Structure (SMILES): C/C=C(\C)C(=O)OCC1(C)O[C@]23[C@H](OC(C)=O)[C@H]1C[C@H](OC(=O)/C=C/c1ccccc1)[C@]2(COC(C)=O)[C@@H](OC(=O)COC(C)=O)CC[C@]3(C)O (stereo partly specified)

IC50 (LNCaP [7]): > 10 µM
Structure (SMILES): CC(=O)OC[C@@]12[C@@H](OC(C)=O)CC[C@](C)(O)[C@]13OC(C)(COC(=O)c1ccccc1)[C@H](C[C@@H]2OC(=O)/C=C/c1ccccc1)[C@H]3O (stereo partly specified)
